Screening data deposited in PubChem BioAssay by SRMLSC.
Lung fibro prol: blocks proliferation of human lung fibroblasts. actives 1.1% (n = 85,000). viability, % at 10 µM. LL 47 human lung fibroblast viability, ATP luminescence; stronger effect = lower value;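 active = viability at or below 50% in the single dose screen; inactive = viability above 50%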;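 note: compound exposure lasted 72 h before the ATP readout; 100% = median luminescence of untreated cell-only wells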
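Benchmarks: Cell-only wells, no compound | Test system: LL 47 human lung fibroblasts, passage 12 or lower | Input: 1,150 cells/well | Measured by: CellTiter-Glo luminescence measuring cellular ATP | Medium: IMEM, 15% FBS supplement | Schedule: Overnight attachment after seeding, then 72 h compound exposure at 37 °C | Doses: Compound addition at 0.1% DMSO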
HCT116 bCat-KO: beta-catenin-lacking colon tumor cell growth suppression. HCT116 beta-catenin knockout viability, CellTiter-Glo, 60 h; stronger effect = lower value. viability, % at 10 µM. actives 1.5% (n = 140,000);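 active = viability at or under a set limit, the compound median less 4 SD, cut at about 6% in these data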;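 note: 0% = Hyamine 1622 control at 20 µM and 100% = untreated cell control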
HCT116 PTEN-null: PTEN-deleted cell growth suppression | HCT116 PTEN-null viability, CellTiter-Glo, 60 h; stronger effect = lower value | viability, % at 10 µM | actives 1.2% (n = 140,000) | AID 827;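 active = viability at or below a set limit, 4 SD under the median of all tested compounds, cut at about 3.7% in these data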;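 note: PTEN knockout HCT116 line with beta catenin targeted HCT116 as companion control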
HUVEC prolif 384: human endothelial cell proliferation inhibition; HUVEC proliferation, CellTiter-Glo luminescence, 72 h; stronger effect = lower value; actives 1.1% (n = 86,000); AID 648; viability, % at 10 µM (by protocol);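 active = viability at or below 30%; inactive = viability above 30%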;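 note: 100% = median luminescence of DMSO-only cell control wells on each plate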
H69AR growth 86K: growth inhibitors of human H69AR lung tumor cells | H69AR lung tumor viability, ATP luminescence, 72 h; stronger effect = lower value | viability, % at 10 µM | actives 6% (n = 85,000);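 active = viability at or below 40%; inactive = viability above 40%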;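 note: multidrug resistant small cell line overexpressing MRP-1 efflux transporter; 100% = mean luminescence of untreated control wells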
* hit, by the source's call; x = not tested or not shown. This excerpt belongs to a sample that is enriched for hits.

SMILES	Lung fibro prol	HCT116 bCat-KO	HCT116 PTEN-null	HUVEC prolif 384	H69AR growth 86K
CC(C)(C)NC(=O)COC(=O)c1ccccc1OCC(=O)Nc1ccc(Br)cc1	x	86.6	89.3	x	x
CNC(=S)NCCC(c1ccccc1)c1ccccc1	x	96.2	91.5	x	x
CCOC(=O)c1c(-c2ccc(C)o2)csc1NC(=O)CSc1nncs1	97.0	99.8	92.1	88.6	30.7*
O=C(N/N=C/C(Br)=C/c1ccccc1)c1n[nH]c2c1CCC2	59.3	2.7*	1.7*	30.3	1.8*
COc1ccccc1-c1nnc(SCC(=O)Nc2ccc(S(N)(=O)=O)cc2)n1C	103.5	111.0	109.1	91.5	86.0
Cc1cc(C)c2nc(SCC#N)cc(C)c2c1	83.1	53.5	59.4	83.5	24.0*
O=C(CCSc1ccc(Cl)cc1)N1CCN(c2ncccn2)CC1	44.8*	93.6	95.4	100.4	101.5
CCOc1ccccc1C(=O)N(Cc1ccccc1)Cc1cc2cc3c(cc2[nH]c1=O)OCCO3	25.8*	x	x	19.0*	9.0*
COC(=O)C1CCCN1C(=O)COc1ccc(Cl)cc1Br (stereo unspecified)	x	67.4	74.5	x	x
COC(=O)c1ccc(CSc2nc3c(cnn3-c3ccc(C)cc3)c(=O)[nH]2)o1	98.2	96.9	86.0	29.0*	20.1*
Oc1ccc(Nc2nc(NCC3CCCO3)c3ccccc3n2)cc1 (stereo unspecified)	86.0	7.9	14.8	34.9	36.6*
Cc1ccc(S(=O)(=O)NCC2CCC(C(=O)NCCCOC(C)C)CC2)cc1 (stereo unspecified)	102.0	90.9	101.2	90.8	88.5
CCNc1ccc2noc3c2c1C(=O)c1ccccc1-3	87.5	32.9	46.1	68.6	17.6*
COc1ccc(CCN2C(=O)c3[nH]nc(-c4ccccc4O)c3C2c2ccccc2)cc1OC (stereo unspecified)	89.7	23.5	27.2	78.5	39.0*
COC(=O)/C(=N\Nc1ccc(Cl)cc1)Sc1nnc(-c2ccc(OC)cc2)n1C	x	96.7	97.6	x	x
O=C(Nc1cccc(F)c1)C1CCN(C(=O)c2ccc(Br)cc2)CC1	101.6	68.6	68.7	91.6	33.9*
CC(C)NC(=O)c1nn(C)c2ccccc12	x	93.4	97.5	x	x
Cc1ccc2[nH]c(=O)c(C3C(C#N)=C(N)Oc4c3ccc3cccnc43)cc2c1 (stereo unspecified)	69.2	10.3	8.4	4.9*	10.5*
CCOc1ccc(C(=O)N(Cc2ccc(OC)cc2)Cc2cc3cc(OC)ccc3[nH]c2=O)cc1	86.4	86.8	91.7	70.0	19.3*
COC(=O)c1c(NC(=O)c2nc3ccccc3s2)sc2c1CCN(C(C)=O)C2	3.4*	89.7	71.7	4.2*	43.9
COc1ccc(NC(=O)Cn2nnc(-c3ccccc3NC(=O)c3cccs3)n2)cc1	x	62.0	50.0	31.6	7.5*
CCSc1nnc(NC(=O)c2cnccn2)s1	x	x	x	96.5	49.2
CS(=O)(=O)N1CCN(c2ccccc2NC(=O)c2ccc(-c3ccc(Cl)cc3Cl)o2)CC1	97.4	67.2	69.2	88.7	69.1
C=CCn1c(N)c(C(=O)OC(C)(C)C)c2nc3ccccc3nc21	94.9	76.8	68.5	92.8	29.5*
COc1ccc(C(=O)COC(=O)c2ccc(NC(=O)c3ccccc3)cc2)cc1	x	1.1*	33.4	x	x
SMILES	Lung fibro prol	HCT116 bCat-KO	HCT116 PTEN-null	HUVEC prolif 384	H69AR growth 86K
CC(=O)NS(=O)(=O)c1ccc(NC(=O)COc2ccc(C(=O)c3ccccc3)cc2)cc1	x	96.6	100.0	x	x
O=C(NC(CSCc1ccccc1)C(=O)N/N=C/c1ccc(O)cc1O)c1ccc([N+](=O)[O-])cc1 (stereo unspecified)	24.9*	2.9*	3.0*	7.6*	30.1*
CC(=O)n1c2ccccc2c2ccccc21	x	99.8	105.8	x	x
CC1=C(C)CS(=O)N(S(=O)(=O)c2ccc(Cl)cc2)C1 (stereo unspecified)	47.2*	95.2	97.1	58.6	104.4
Cc1cc2c(c(Sc3ccccc3)n1)C(=O)OC2	100.5	96.5	100.9	95.0	91.8
CCc1cccc2c(C(=O)COC(=O)c3nn(C)c(=O)c4ccccc34)c[nH]c12	104.2	101.3	91.2	94.0	80.7
O=S1(=O)c2ccccc2N=NN1Cc1ccc(Cl)cc1	6.2*	97.3	103.0	20.6*	1.1*
O=C(Nc1ccccc1)Nc1nnc(Cc2ccc([N+](=O)[O-])cc2)s1	x	77.8	81.0	x	x
COc1ccccc1NC(=O)CN1CCN(C2c3ccccc3-c3ccccc32)CC1	77.5	57.6	39.7	65.6	38.1*
CCCCC1C2=C(CC(C)(C)CC2=O)OC2=C1C(=O)CC(C)(C)C2	x	87.7	82.1	x	x
O=C(CC1C(=O)NCCN1C(=S)Nc1ccccc1)Nc1ccc2c(c1)OCCO2 (stereo unspecified)	93.6	102.0	100.0	97.4	90.0
